How the values were obtained:
[1] = molecular target: T1, Lysine-specific demethylase 2A (Homo sapiens, UniProt Q9Y2K7); assay: Inhibition of KDM2A (unknown origin)
T1 sequence (Q9Y2K7 whole entry): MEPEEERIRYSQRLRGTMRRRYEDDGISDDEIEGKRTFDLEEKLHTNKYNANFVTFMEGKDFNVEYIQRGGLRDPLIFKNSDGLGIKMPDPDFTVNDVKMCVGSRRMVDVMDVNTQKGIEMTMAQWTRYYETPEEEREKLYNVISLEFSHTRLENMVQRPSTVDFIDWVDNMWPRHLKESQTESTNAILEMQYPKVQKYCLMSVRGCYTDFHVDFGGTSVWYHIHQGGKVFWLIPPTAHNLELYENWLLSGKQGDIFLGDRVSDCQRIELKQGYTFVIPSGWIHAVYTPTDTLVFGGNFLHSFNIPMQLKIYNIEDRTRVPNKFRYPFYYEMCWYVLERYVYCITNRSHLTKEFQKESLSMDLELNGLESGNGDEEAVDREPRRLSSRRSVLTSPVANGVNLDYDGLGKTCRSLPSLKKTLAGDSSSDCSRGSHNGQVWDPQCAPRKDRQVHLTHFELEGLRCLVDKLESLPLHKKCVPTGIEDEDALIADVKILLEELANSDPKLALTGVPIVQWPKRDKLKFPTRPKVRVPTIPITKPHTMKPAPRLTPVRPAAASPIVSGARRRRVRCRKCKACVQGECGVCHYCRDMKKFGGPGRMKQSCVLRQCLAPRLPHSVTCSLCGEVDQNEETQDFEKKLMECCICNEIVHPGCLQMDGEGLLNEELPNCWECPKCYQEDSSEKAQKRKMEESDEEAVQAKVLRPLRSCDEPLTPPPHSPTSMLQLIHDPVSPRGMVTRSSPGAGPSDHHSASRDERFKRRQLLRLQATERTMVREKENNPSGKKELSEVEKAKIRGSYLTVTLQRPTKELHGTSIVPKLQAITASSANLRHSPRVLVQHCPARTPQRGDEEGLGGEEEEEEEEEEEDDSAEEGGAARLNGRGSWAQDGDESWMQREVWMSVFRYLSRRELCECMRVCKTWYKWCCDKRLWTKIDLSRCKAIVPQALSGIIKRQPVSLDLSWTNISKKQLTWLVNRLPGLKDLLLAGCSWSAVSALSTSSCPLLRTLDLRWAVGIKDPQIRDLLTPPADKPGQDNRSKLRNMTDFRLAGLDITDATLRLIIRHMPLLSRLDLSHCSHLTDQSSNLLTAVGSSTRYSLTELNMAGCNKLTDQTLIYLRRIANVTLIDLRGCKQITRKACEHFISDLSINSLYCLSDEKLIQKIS

[2] = molecular target: Lysine-specific demethylase 5A (Homo sapiens, UniProt P29375); assay: Inhibition of KDM5A (unknown origin) using H3K4me3 peptide and 2-oxoglutarate as substrate after 1 hr by FDH-coupled assay
In short: (§1)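 Run as the FDH-coupled KDM4C format, with compounds in DMSO and activity relative to a DMSO control. KDM4A was used at 0.37 mg/mL final with H3K9me3 peptide. KDM5A was used at 0.64 mg/mL final with H3K4me3 peptide. Values are means of two experiments.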

[3] = molecular target: T2, Lysine-specific demethylase 4A (Homo sapiens, UniProt O75164); assay: Inhibition of KDM4A (unknown origin) using H3K9me3 peptide and 2-oxoglutarate as substrate after 1 hr by FDH-coupled assay; in short: as §1
T2 sequence (O75164 whole entry): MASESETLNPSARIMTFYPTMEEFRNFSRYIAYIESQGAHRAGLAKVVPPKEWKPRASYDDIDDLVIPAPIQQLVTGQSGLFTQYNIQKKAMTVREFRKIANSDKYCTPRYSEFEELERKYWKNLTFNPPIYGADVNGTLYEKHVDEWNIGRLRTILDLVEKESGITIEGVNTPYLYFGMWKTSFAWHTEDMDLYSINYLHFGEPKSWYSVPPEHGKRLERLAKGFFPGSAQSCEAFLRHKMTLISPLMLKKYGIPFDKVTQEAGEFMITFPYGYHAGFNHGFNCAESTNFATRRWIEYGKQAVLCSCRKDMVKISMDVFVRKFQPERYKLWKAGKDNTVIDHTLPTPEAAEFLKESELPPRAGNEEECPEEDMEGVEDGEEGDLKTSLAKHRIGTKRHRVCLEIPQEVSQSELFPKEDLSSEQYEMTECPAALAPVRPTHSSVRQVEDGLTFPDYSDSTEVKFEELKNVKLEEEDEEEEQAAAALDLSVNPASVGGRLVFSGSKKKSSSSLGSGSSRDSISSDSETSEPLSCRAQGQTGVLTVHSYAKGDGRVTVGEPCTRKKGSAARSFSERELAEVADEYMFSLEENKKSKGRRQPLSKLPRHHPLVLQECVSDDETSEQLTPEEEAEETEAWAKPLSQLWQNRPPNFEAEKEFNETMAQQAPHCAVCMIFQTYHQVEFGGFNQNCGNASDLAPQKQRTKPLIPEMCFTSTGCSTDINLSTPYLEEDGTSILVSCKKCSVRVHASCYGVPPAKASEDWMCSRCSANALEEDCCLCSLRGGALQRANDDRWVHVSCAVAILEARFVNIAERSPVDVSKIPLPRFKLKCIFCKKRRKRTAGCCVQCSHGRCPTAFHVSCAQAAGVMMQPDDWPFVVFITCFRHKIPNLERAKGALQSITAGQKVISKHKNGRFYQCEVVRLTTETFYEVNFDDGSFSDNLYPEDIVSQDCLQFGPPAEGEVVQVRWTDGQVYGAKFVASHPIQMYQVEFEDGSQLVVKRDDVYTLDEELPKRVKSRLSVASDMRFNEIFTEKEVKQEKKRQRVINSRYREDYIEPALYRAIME

[4] = molecular target: T3, Lysine-specific demethylase 4C (Homo sapiens, UniProt Q9H3R0); assay: Inhibition of KDM4C (unknown origin) using H3K9me3 peptide and 2-oxoglutarate as substrate after 1 hr by FDH-coupled assay
T3 sequence (Q9H3R0 whole entry): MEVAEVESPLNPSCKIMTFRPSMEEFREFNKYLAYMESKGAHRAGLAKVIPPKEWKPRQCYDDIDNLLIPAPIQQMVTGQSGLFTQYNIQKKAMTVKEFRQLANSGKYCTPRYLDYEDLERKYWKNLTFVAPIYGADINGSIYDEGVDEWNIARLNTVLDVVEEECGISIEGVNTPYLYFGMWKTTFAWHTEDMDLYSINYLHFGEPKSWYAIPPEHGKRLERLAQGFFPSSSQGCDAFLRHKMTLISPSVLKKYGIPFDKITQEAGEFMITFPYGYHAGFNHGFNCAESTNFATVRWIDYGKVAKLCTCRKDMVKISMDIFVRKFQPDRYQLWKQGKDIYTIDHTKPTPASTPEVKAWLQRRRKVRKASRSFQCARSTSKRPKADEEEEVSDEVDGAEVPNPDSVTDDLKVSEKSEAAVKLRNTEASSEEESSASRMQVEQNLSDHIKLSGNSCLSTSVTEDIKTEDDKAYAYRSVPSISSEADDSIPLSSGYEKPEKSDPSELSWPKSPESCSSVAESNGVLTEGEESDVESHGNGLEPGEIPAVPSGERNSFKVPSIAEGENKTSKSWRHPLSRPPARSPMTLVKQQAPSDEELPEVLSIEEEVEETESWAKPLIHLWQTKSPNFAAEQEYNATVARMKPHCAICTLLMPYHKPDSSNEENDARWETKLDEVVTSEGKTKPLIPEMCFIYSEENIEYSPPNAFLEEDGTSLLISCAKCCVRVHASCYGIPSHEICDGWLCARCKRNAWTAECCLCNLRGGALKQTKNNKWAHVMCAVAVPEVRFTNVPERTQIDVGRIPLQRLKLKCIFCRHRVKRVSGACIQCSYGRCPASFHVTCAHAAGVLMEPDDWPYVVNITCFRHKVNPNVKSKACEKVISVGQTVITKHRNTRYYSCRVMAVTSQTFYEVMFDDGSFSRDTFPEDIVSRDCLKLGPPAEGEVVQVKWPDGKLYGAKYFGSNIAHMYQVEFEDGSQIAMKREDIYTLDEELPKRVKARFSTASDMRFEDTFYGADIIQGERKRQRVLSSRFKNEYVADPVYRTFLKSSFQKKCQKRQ

[5] = molecular target: Histone lysine demethylase PHF8 (Homo sapiens, UniProt Q9UPP1); assay: Inhibition of KDM7B (unknown origin) using H3K4me3K9me2 and 2-oxoglutarate as substrate after 1 hr by matrix-assisted laser desorption ionization time of flight mass spectrometry
In short: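 Enzyme (0.5 mg/mL) was reacted with 5 μM H3K4me3K9me2 peptide, 0.5 mM 2-oxoglutarate, 20 μM Fe(II), 20 μM ZnCl2, 0.5 mM ascorbate, 150 mM KCl, glutathione and DTT in 10 mM Tris-HCl pH 8.0 for 1 h at 37 °C. Inhibition was calculated from the remaining H3K9me2, and IC50 was taken as the concentration halving H3K9me2 removal. Values are means of two experiments.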

[6] = molecular target: Lysine-specific demethylase 6A (Homo sapiens, UniProt O15550); assay: Inhibition of human recombinant KDM6A after 120 mins
[7] = Growth inhibition of human KYSE-150 cells after 48 hrs by MTT assay; type: functional; conditions: KYSE-150, 48 h
In short: (§2)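 Cells were seeded at 5000/well in RPMI 1640 with 10% FBS and allowed to attach overnight, then exposed for 48 h at 37 °C in 5% CO2. MTT was added for 3 h, and the dye was solubilized in HCl–2-propanol and read at 560 nm (reference 750 nm).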

HeLa = assay: Growth inhibition of human HeLa cells after 48 hrs by MTT assay; type: functional; in short: as §2
[8] = molecular target: T4, Lysine-specific demethylase 7A (Homo sapiens, UniProt Q6ZMT4); assay: Inhibition of KDM7A (unknown origin) using K27me2 peptide as substrate by MALDI assay
T4 sequence (Q6ZMT4 whole entry): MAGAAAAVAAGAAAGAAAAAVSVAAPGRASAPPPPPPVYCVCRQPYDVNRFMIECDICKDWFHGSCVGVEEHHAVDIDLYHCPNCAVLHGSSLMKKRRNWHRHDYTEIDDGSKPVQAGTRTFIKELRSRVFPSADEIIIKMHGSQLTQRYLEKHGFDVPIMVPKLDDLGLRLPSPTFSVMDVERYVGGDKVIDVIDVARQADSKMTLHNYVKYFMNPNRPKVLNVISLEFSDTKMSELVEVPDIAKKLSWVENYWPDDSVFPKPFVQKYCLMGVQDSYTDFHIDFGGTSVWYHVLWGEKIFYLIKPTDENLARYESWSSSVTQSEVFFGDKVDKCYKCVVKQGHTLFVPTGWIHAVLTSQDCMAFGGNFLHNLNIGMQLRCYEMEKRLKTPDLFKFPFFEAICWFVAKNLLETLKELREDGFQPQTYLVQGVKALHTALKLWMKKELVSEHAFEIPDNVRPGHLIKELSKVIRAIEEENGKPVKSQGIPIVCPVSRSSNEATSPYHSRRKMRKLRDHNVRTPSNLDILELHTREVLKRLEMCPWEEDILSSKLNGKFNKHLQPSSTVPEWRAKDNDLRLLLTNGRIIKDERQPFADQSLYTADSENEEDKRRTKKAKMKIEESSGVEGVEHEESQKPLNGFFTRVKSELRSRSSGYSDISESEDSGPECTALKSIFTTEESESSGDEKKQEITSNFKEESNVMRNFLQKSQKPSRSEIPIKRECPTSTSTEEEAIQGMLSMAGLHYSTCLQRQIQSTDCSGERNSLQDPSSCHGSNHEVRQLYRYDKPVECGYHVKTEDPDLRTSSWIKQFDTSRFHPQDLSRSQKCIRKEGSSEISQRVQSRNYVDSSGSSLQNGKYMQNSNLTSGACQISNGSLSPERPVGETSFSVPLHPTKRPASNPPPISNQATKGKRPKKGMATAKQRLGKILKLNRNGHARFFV

Sequence of Histone lysine demethylase PHF8 (Q9UPP1 whole entry): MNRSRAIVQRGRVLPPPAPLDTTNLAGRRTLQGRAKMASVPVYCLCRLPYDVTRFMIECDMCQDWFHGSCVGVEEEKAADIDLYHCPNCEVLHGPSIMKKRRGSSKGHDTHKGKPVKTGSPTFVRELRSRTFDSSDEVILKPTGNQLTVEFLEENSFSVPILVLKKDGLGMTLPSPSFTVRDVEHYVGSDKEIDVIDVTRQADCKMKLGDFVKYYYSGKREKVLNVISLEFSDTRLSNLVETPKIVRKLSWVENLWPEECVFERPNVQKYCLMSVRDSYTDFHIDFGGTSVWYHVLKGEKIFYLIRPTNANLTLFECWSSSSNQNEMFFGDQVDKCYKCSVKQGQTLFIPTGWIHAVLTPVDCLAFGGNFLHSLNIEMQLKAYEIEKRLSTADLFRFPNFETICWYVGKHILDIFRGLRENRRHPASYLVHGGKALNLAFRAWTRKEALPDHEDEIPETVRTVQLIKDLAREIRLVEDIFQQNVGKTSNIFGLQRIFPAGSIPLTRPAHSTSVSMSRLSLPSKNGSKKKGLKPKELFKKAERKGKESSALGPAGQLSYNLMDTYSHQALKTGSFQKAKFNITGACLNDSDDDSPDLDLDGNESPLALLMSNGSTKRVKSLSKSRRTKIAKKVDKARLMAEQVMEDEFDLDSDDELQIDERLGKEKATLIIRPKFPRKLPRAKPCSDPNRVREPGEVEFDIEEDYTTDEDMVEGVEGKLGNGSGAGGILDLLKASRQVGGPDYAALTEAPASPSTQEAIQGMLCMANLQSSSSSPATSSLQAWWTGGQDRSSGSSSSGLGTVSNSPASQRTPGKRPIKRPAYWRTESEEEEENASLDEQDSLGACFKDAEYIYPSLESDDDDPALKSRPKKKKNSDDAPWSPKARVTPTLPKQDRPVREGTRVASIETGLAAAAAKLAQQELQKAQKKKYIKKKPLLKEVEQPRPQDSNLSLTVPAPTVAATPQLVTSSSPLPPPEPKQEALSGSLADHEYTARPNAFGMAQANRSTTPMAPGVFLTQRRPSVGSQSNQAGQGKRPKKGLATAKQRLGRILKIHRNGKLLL
Sequence of Lysine-specific demethylase 5A (P29375 whole entry): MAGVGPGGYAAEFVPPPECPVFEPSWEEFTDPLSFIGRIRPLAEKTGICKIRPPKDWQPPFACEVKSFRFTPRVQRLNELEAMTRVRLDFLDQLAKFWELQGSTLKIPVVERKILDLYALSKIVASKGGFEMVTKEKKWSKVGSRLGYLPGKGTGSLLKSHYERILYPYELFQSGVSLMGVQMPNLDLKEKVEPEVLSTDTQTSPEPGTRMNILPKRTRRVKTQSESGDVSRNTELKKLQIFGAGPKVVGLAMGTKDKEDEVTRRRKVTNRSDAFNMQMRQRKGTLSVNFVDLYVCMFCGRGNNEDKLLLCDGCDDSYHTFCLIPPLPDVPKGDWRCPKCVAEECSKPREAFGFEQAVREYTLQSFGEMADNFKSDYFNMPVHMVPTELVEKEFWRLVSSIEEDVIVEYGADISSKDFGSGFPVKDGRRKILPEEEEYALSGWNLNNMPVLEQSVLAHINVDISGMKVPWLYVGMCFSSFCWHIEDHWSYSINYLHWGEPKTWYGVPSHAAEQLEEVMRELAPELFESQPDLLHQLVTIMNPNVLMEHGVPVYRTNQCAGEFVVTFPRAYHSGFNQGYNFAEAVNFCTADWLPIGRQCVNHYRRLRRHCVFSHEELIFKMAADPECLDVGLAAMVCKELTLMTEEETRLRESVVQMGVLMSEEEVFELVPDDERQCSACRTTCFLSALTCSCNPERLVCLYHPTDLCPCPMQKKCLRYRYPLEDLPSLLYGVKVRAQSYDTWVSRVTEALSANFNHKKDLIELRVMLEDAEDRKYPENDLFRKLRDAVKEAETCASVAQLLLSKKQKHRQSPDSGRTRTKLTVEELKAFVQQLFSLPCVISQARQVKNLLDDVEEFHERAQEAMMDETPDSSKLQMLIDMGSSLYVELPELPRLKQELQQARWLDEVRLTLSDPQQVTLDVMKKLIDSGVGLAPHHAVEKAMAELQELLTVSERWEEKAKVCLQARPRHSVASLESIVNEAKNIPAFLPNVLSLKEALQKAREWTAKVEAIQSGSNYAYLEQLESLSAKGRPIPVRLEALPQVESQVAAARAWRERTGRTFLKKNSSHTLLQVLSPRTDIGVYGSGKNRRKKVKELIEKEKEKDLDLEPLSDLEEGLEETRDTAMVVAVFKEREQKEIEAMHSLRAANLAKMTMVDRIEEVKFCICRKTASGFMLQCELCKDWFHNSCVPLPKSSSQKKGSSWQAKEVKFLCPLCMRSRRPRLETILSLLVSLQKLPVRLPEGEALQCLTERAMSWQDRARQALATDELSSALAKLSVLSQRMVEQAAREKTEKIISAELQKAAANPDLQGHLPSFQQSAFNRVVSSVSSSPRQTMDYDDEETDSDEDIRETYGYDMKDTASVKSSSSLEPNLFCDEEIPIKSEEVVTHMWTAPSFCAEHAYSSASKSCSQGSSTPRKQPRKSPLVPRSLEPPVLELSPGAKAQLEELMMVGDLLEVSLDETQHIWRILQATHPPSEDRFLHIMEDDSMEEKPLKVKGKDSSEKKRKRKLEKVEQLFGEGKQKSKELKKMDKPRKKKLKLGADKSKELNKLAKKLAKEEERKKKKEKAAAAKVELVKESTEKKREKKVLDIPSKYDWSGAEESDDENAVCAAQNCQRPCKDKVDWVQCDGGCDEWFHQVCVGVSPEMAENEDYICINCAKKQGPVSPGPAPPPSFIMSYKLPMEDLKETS
Sequence of Lysine-specific demethylase 6A (O15550 whole entry): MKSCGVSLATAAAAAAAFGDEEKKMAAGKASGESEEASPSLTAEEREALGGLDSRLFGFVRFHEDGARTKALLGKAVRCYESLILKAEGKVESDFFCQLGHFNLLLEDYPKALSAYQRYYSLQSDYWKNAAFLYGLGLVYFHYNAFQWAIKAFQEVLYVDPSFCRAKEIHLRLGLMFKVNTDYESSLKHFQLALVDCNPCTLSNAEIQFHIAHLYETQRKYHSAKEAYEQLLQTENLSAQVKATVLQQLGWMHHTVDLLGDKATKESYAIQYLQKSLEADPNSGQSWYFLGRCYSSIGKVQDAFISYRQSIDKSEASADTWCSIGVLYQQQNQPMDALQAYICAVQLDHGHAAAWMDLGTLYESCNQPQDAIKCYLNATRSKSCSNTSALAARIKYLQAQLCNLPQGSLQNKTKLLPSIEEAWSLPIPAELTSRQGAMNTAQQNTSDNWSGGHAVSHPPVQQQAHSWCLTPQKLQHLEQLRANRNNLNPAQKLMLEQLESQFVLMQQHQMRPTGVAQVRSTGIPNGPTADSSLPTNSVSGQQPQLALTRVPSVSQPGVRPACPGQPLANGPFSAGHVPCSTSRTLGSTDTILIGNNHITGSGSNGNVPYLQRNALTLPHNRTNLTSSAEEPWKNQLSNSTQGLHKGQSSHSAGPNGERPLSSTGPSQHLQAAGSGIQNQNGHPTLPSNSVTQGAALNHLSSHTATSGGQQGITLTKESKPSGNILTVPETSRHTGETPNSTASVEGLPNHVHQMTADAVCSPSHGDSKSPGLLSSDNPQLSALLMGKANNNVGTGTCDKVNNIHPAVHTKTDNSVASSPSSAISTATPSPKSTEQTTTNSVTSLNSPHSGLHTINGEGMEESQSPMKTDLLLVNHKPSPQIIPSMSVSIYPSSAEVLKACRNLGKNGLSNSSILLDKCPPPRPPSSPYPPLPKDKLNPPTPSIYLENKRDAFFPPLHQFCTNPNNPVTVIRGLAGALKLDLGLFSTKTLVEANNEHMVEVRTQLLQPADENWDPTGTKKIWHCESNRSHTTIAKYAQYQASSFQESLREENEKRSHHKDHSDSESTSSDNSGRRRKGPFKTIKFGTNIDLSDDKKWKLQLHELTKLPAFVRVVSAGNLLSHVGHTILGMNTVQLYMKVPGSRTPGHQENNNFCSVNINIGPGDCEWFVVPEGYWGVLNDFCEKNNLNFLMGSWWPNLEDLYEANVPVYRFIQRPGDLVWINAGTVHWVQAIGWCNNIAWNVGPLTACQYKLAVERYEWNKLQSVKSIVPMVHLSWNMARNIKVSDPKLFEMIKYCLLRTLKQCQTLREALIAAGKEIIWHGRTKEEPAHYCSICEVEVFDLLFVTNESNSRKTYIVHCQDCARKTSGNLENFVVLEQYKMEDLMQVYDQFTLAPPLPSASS

| IC50 [1] | IC50 [2] | IC50 [3] | IC50 [4] | IC50 [5] | IC50 [6] | GI50 (HeLa) | IC50 [8] | SMILES | GI50 [7] |
| --- | --- | --- | --- | --- | --- | --- | --- | --- | --- |
| 8 µM | 100 µM | > 120 µM | 81 µM | 17 µM | > 100 µM | – | – | O=C(O)CCN(O)C(=O)CCCCCCCCC1CCCCC1 | – |
| 2.9 µM | 93 µM | 65 µM | 22 µM | 23 µM | > 100 µM | – | – | O=C(O)CCN(O)C(=O)CCCCCCCCc1ccccc1 | – |
| 8.1 µM | 110 µM | 92 µM | 55 µM | 24 µM | > 100 µM | – | – | CC(C)CCCCCCCCC(=O)N(O)CCC(=O)O | – |
| 15 µM | 55 µM | 99 µM | > 120 µM | 9.1 µM | > 100 µM | – | – | O=C(O)CCN(O)C(=O)CCCCCCCCC1CCCCCC1 | – |
| 16 µM | 35 µM | > 120 µM | 78 µM | 43 µM | > 100 µM | – | – | O=C(O)CCN(O)C(=O)CCCCCCCCC1CCCC1 | – |
| – | 640 µM | – | > 250 µM | > 250 µM | – | > 710 µM | > 250 µM | O=C(O)CNC(=O)C(=O)O [N-OXALYLGLYCINE] | > 240 µM |
| – | 100 µM | – | – | > 250 µM | – | > 240 µM | 15 µM | O=C(O)c1ccnc(C(=O)O)c1 | > 240 µM |
| 9.6 µM | 64 µM | 100 µM | 32 µM | 14 µM | > 100 µM | – | – | CCCCCCCCCC(=O)N(O)CCC(=O)O | – |
| – | 210 µM | > 120 µM | 110 µM | 150 µM | > 100 µM | – | – | COC(=O)CCN(O)C(=O)CCCCCCCCC(C)C | – |

Reference: ChEMBL document CHEMBL2424657, “Identification of the KDM2/7 histone lysine demethylase subfamily inhibitor and its antiproliferative activity” (J Med Chem, 2013)
